From ChEMBL document CHEMBL1150651, “Cholestane glycosides from the bulbs of Ornithogalum thyrsoides and their cytotoxic activity against HL-60 leukemia cells” (J Nat Prod, 2002) come the findings set out here.

Values after ≈ are worked out from the molar mass of the structure shown.

In this assay the test system is HL-60. Briefly: Cytotoxicity against human HL60 cells after 72 hrs by MTT assay. Type of assay: functional, cell-based. The following applies: HL-60, 72 h. The method in brief:
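HL-60 cells (JCRB 0085) grown in RPMI 1640 with heat-inactivated 10% FBS, L-glutamine, penicillin and streptomycin. Seeded at 4 × 10^4 cells/mL and preincubated 24 h at 37 °C in 5% CO2. Sample added in EtOH-H2O (1:1) at final 0.00001-10 µg/mL; vehicle in control wells. After 72 h, MTT (5 mg/mL in PBS) added for 4 h. Formazan dissolved in DMSO, absorbance read at 550 nm.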
As for `COc1ccc(C(=O)O[C@H]2[C@H](O[C@@H]3[C@@H](OC(C)=O)[C@H](O[C@H]4C[C@H]5[C@@H]6CC=C7C[C@@H](O[C@@H]8O[C@H](CO)[C@@H](O)[C@H](O)[C@H]8O)CC[C@]7(C)[C@H]6CC[C@]5(C)[C@@]4(O)[C@H](C)C(=O)CCC(C)C)OC[C@@H]3O)OC[C@@H](O)[C@@H]2O)cc1OC`, the IC50 – broadly, the concentration that inhibits the measured activity by half – was determined as 0.00013 µg/mL (≈ 0.000122 µM). The figure for `CC(=O)O[C@H]1[C@H](O[C@H]2C[C@H]3[C@@H]4CC=C5C[C@@H](O[C@@H]6O[C@H](CO)[C@@H](O)[C@H](O)[C@H]6O)CC[C@]5(C)[C@H]4CC[C@]3(C)[C@@]2(O)[C@H](C)C(=O)CCC(C)C)OC[C@H](O)[C@@H]1O[C@@H]1OC[C@@H](O)[C@H](O)[C@H]1O` is 0.013 µg/mL (≈ 0.0144 µM).

Turning to `CC(=O)O[C@H]1[C@H](O[C@H]2C[C@H]3[C@@H]4CC=C5C[C@@H](O[C@@H]6O[C@H](CO[C@@H]7O[C@H](CO)[C@@H](O)[C@H](O)[C@H]7O)[C@@H](O)[C@H](O)[C@H]6O)CC[C@]5(C)[C@H]4CC[C@]3(C)[C@@]2(O)[C@H](C)C(=O)CCC(C)C)OC[C@H](O)[C@@H]1O[C@@H]1OC[C@@H](O)[C@H](O)[C@H]1O`, the IC50 was more than 10 µg/mL. The figure for `COc1cc(C(=O)O[C@H]2[C@H](O[C@@H]3[C@@H](OC(C)=O)[C@H](O[C@H]4C[C@H]5[C@@H]6CC=C7C[C@@H](O[C@@H]8O[C@H](CO[C@@H]9O[C@H](CO)[C@@H](O)[C@H](O)[C@H]9O)[C@@H](O)[C@H](O)[C@H]8O)CC[C@]7(C)[C@H]6CC[C@]5(C)[C@@]4(O)[C@H](C)C(=O)CCC(C)C)OC[C@@H]3O)OC[C@@H](O)[C@@H]2O)cc(OC)c1OC` is 0.7 µg/mL (≈ 0.557 µM). The figure for `COc1ccc(C(=O)O[C@H]2[C@H](O[C@@H]3[C@@H](OC(C)=O)[C@H](O[C@H]4C[C@H]5[C@@H]6CC=C7C[C@@H](O[C@@H]8O[C@H](CO[C@@H]9O[C@H](CO)[C@@H](O)[C@H](O)[C@H]9O)[C@@H](O)[C@H](O)[C@H]8O)CC[C@]7(C)[C@H]6CC[C@]5(C)[C@@]4(O)[C@H](C)C(=O)CCC(C)C)OC[C@@H]3O)OC[C@@H](O)[C@@H]2O)cc1OC` is 0.81 µg/mL (≈ 0.66 µM). Compound `COc1cc(C(=O)O[C@H]2[C@H](O[C@@H]3[C@@H](OC(C)=O)[C@H](O[C@H]4C[C@H]5[C@@H]6CC=C7C[C@@H](O[C@@H]8O[C@H](CO)[C@@H](O)[C@H](O)[C@H]8O)CC[C@]7(C)[C@H]6CC[C@]5(C)[C@@]4(O)[C@H](C)C(=O)CCC(C)C)OC[C@@H]3O)OC[C@@H](O)[C@@H]2O)cc(OC)c1OC` displayed an IC50 of 0.00016 µg/mL (≈ 0.000146 µM).

With `CC(C)CCC(=O)[C@@H](C)[C@@]1(O)[C@@H](O[C@@H]2OC[C@H](O)[C@H](O)[C@H]2O)C[C@H]2[C@@H]3CC=C4C[C@@H](O[C@@H]5O[C@H](CO)[C@@H](O)[C@H](O)[C@H]5O)CC[C@]4(C)[C@H]3CC[C@@]21C`, the IC50 is 0.12 µg/mL (≈ 0.165 µM).
